Measured values published in ChEMBL document CHEMBL1133543, “Effect of ring fluorination on the pharmacology of hallucinogenic tryptamines” (J Med Chem, 2000).

How the values were obtained:
Rattus norvegicus [1] = organism: Rattus norvegicus; test: Evaluated in the two-lever drug discrimination assay in DOI trained rats to assess hallucinogenic-like activity (95% confidence intervals); format: functional
How it was run: (§1)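 Rats trained (FR50, 15-min sessions) to discriminate ip training drug from saline: LSD 0.08 mg/kg (186 nmol/kg), DOI 0.4 mg/kg (1.12 µmol/kg) or LY293284 0.025 mg/kg (75 nmol/kg), in 0.9% saline. Test drugs given ip 30 min (or 15 min) before extinction sessions. At least three doses, at least eight rats per dose. Scored quantally as %SDL. ED50 and 95% CI by Litchfield–Wilcoxon.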

Rattus norvegicus [2] = organism: Rattus norvegicus; test: Evaluated in the two-lever drug discrimination assay in LSD trained rats to assess hallucinogenic-like activity (95% confidence intervals); format: functional; how it was run: as §1
[3] = target: T1, 5-hydroxytryptamine receptor 1A (Homo sapiens, UniProt P08908); test: EC50 for inhibition of 50 uM forskolin-stimulated cAMP accumulation against 5-hydroxytryptamine 1A receptor; format: functional
T1 sequence (P08908 whole entry): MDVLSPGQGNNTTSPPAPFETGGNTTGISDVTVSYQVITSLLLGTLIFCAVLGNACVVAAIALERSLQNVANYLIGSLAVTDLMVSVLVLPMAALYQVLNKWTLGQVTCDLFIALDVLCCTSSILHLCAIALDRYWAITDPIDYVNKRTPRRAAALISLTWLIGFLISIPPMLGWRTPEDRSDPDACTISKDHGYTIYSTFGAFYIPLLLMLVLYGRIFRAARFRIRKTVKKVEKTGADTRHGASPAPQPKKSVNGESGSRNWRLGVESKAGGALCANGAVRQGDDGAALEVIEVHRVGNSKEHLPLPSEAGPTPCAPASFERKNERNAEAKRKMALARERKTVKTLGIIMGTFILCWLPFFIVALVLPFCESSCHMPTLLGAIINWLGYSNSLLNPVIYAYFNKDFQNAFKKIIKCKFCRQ

[4] = target: T2, 5-hydroxytryptamine receptor 1A (Rattus norvegicus) (UniProt P19327); test: Evaluated for the 5-hydroxytryptamine 1A receptor agonist activity in LY-293284 trained rats; format: functional; how it was run: as §1
T2 sequence (whole entry): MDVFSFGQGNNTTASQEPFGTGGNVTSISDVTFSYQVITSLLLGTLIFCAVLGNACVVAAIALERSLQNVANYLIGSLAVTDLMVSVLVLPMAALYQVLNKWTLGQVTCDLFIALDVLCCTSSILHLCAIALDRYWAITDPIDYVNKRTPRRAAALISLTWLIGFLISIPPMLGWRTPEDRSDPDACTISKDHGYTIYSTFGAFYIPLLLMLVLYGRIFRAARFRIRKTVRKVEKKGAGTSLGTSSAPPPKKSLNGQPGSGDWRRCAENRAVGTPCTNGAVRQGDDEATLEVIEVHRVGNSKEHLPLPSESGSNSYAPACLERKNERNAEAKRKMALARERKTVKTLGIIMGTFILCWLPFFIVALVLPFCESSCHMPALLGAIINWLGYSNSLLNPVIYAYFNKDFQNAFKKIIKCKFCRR

[5] = target: T3, 5-hydroxytryptamine receptor 2A (Rattus norvegicus, UniProt P14842); test: Evaluated for the effective concentration at [125I]-DOI-labeled rat 5-hydroxytryptamine 2A receptor
[6] = target: 5-hydroxytryptamine receptor 2A (Rattus norvegicus) (UniProt P14842); test: Intrinsic activity was determined at 5-hydroxytryptamine 2A receptor which is percentage response given compared with the response produced by 10 uM serotonin.
How it was run: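 Cells were pretreated 15 min with 10 µM pargyline and 10 mM LiCl, then exposed to agonist for 30 min at 37 °C. Inositol phosphates were separated on Dowex-1 and counted. EC50 was taken for PI turnover. Intrinsic activity is the response relative to 10 µM serotonin. Repeated 3-4 times.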

[7] = target: T3, 5-hydroxytryptamine receptor 2A; test: Evaluated for the binding constant at [125I]-DOI-labeled rat 5-hydroxytryptamine 2A receptor
How it was run: (§2)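 Competition binding with membranes from harvested cells. Rat 5-HT2A or 5-HT2C receptors were expressed in NIH3T3 cells and labelled with 0.20 nM [125I]DOI. […] Buffer was 50 mM Tris, 0.5 mM EDTA, 10 mM MgCl2, pH 7.4. Incubation ran 60 min at 25 °C, then filtration and counting. Ten concentrations were run in duplicate, n = 3-5. Ki was obtained by Cheng–Prusoff.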

[8] = target: T4, 5-hydroxytryptamine receptor 2C (Rattus norvegicus, UniProt P08909); test: Evaluated for the binding constant at [125I]-DOI-labeled rat 5-hydroxytryptamine 2C receptor; how it was run: as §2
T4 sequence (P08909 whole entry): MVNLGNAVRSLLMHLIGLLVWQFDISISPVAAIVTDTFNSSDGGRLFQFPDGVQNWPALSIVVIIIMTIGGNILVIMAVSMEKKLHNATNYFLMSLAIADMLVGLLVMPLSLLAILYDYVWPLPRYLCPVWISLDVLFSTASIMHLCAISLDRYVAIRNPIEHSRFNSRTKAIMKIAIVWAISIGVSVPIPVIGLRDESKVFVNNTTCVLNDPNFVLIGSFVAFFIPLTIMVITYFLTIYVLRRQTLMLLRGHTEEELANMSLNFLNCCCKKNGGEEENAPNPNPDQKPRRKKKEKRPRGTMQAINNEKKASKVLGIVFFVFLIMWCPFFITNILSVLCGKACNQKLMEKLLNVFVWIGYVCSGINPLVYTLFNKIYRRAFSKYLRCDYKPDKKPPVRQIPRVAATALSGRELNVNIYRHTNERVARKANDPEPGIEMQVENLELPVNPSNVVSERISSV

Rattus norvegicus [9] = test: Maximum percentage of DOI-trained rats responding on the training drug lever at 1 umol/kg; format: functional; how it was run: as §1
Rattus norvegicus [10] = test: Maximum percentage of LSD-trained rats responding on the training drug lever at 2 umol/kg; format: functional; how it was run: as §1
[11] = target: T1, 5-hydroxytryptamine receptor 1A; test: Evaluated for the binding constant at [3H]8-OH-DPAT-labeled human 5-hydroxytryptamine 1A receptor
Rattus norvegicus [12] = test: Maximum percentage of DOI-trained rats responding on the training drug lever at 4 umol/kg; format: functional; how it was run: as §1
[13] = target: T1, 5-hydroxytryptamine receptor 1A; test: Evaluated for the binding constant at [3H]8-OH-DPAT-labeled human 5-hydroxytryptamine 1A receptor receptor
Rattus norvegicus [14] = test: Maximum percentage of LSD-trained rats responding on the training drug lever at 8 umol/kg; format: functional; how it was run: as §1
Rattus norvegicus [15] = test: Maximum percentage of DOI-trained rats responding on the training drug lever at 8 umol/kg; format: functional; how it was run: as §1

Chain of 5-hydroxytryptamine receptor 2A (Rattus norvegicus) (P14842 whole entry): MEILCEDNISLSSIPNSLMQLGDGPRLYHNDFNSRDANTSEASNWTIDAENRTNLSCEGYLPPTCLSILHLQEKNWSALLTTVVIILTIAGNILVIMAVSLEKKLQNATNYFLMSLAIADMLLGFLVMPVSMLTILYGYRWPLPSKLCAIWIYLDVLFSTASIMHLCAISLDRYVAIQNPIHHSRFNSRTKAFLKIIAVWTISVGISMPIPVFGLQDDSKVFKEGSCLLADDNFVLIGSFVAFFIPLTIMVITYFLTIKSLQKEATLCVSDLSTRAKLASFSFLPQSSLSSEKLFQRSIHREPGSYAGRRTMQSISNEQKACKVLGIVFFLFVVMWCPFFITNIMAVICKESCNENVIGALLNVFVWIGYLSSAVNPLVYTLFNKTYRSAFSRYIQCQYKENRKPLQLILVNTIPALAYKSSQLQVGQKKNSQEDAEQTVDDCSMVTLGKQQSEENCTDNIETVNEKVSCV
T3 sequence (P14842 whole entry): as above

| SMILES | ED50 (Rattus norvegicus [2]) [µmol/kg] | EC50 [3] [nM] | EC50 [5] [nM] | Intrinsic activity [6] [%] | Ki [7] [nM] | Ki [8] [nM] | Ki [11] [nM] | further results |
| --- | --- | --- | --- | --- | --- | --- | --- | --- |
| COc1cc(CC(C)N)c(OC)cc1I (centres undefined) | 0.27 |  |  |  |  |  |  | ED50 (Rattus norvegicus [1]): 0.3 µmol/kg |
| COc1ccc2[nH]cc(CCN(C)C)c2c1F |  | 0.93 | 18100 | 88 | 122 | 55 |  | ED50 [4]: 0.17 µmol/kg; ED50 (Rattus norvegicus [9]): 66 µmol/kg; ED50 (Rattus norvegicus [10]): 22 µmol/kg |
| CN(C)CCc1c[nH]c2cc(F)cc(O)c12 |  |  | 2600 | 85 |  | 7.4 | 114 |  |
| CCN(CC)CCc1c[nH]c2ccc(OC)cc12 | 1.49 | 22 | 2390 | 99 | 42 | 16 | 1.7 |  |
| CCCN(CCC)C1CCc2cccc(O)c2C1 (centres undefined) |  |  |  |  |  |  |  | ED50 [4]: 0.099 µmol/kg |
| COc1cc2c(CCN(C)C)c[nH]c2cc1F | 4.72 |  | 7900 | 110 | 33 | 19 | 84.5 | ED50 (Rattus norvegicus [12]): 50 µmol/kg |
| CCN(CC)CCc1c[nH]c2ccccc12 | 2.53 | 680 | 5370 | 82 | 133 | 104 | 47 |  |
| CN(C)CCc1c[nH]c2c(F)ccc(O)c12 |  |  | 4920 | 76 | 13 | 5.4 |  | Ki [13]: 120 nM; ED50 (Rattus norvegicus [14]): 63 µmol/kg |
| CCN(CC)C(=O)[C@@H]1C=C2c3cccc4[nH]cc(c34)C[C@H]2N(C)C1 [LYSERGIDE] | 0.037 |  |  |  |  |  |  | ED50 (Rattus norvegicus [1]): 0.014 µmol/kg |
| CCCN(CCC)C1Cc2c[nH]c3ccc(C(C)=O)c(c23)C1 (centres undefined) [LY-293284] |  | 0.13 |  |  |  |  |  | ED50 [4]: 0.031 µmol/kg |
| CCN(CC)CCc1c[nH]c2cc(F)ccc12 |  | 3700 | 33900 | 63 | 145 | 210 | 256 | ED50 (Rattus norvegicus [14]): 40 µmol/kg; ED50 (Rattus norvegicus [15]): 33 µmol/kg |
